Assay results pooled from the literature.
Lines come from different studies, so protocols differ.
Target: Tyrosine-protein kinase Blk (BLK, Homo sapiens, UniProt P51451)

| effect on | action | technique | tested at | measurement | value | SMILES |
| --- | --- | --- | --- | --- | --- | --- |
| enzyme activity | inhibitor | radiometric | 1 µM | remaining activity | 29% | CC(C)(C)c1nc(-c2cccc(NS(=O)(=O)c3c(F)cccc3F)c2F)c(-c2ccnc(N)n2)s1 |
| cell-free assay | – | – | 0.5 µM | remaining signal | 87.7% | COc1cc2ncnc(Nc3ccc(F)c(Cl)c3)c2cc1OCCCN1CCOCC1 |
| enzyme activity | inhibitor | – | 5 µM | remaining activity | 96.1% | O=C(Nc1cnn(-c2csc(C(=O)NC3COC3)c2)c1)Nc1c(F)cccc1Cl |
| cell-free assay | – | competition with immobilised ligand | 1 µM | remaining binding | 93% | Cc1nccc(COC(=O)N2C[C@@H]3[C@@H](CNC(=O)c4ccc5[nH]nnc5c4)[C@@H]3C2)n1 |
| enzyme activity | inhibitor | – | 0.1 µM | activity vs control | 114% | Cc1cc(NC(=O)c2cccc3cc(-c4cccc5[nH]nc(N)c45)ccc23)ccc1F |
| enzyme activity | inhibitor | – | 1 µM | remaining activity | 37.5% | CC(C)(O)[C@H]1CC[C@H](Nc2ccc3ncc(-c4cccc(C(F)(F)F)c4)n3n2)CC1 |
| enzyme activity | inhibitor | – | 0.5 µM | remaining activity | 96.2% | O=c1cc(-c2cccc3c2Sc2ccccc2S3)oc(N2CCOCC2)c1 |
| cell-free assay | – | – | 10 µM | remaining signal | 0% | Cc1ccc(NC(=O)c2ccc(C)c(C(F)(F)F)c2)cc1C#Cc1nn(C2CCC(O)CC2)c2ncnc(N)c12 (centres unmarked) |
| enzyme activity | inhibitor | – | 1 µM | inhibition | 85% | COc1cc2ncnc(Nc3ccc(Oc4ccccc4)cc3C)c2cc1OC |
| cell-free assay | – | competition with immobilised ligand | 1 µM | remaining binding | 65% | O=C(Nc1cccnn1)N1CC(C/C=C/c2cncc(Oc3ccc(C(F)(F)F)cn3)n2)C1 |
| enzyme activity | – | – | 23.5 nM | remaining activity | 1.2% | Cc1ccc(C(=O)Nc2ccc(CN3CCN(C)CC3)c(C(F)(F)F)c2)cc1C#Cc1cnc2cccnn12 |
| cell-free assay | – | competition with immobilised ligand | 1 µM | remaining binding | 100% | O=C(O)[C@H]1[C@H](Cn2nnc3ccccc3c2=O)CC[C@@H]1C(=O)c1ccc(OCCC2CCOCC2)cc1 |
| enzyme activity | inhibitor | – | 1 µM | inhibition | 28% | CN1CC(Oc2cnc(C#N)cc2-c2ccn3nc(NC(=O)C4CC4)cc3c2)C1 |
| cell-free assay | – | competition with immobilised ligand | 0.1 µM | remaining binding | 81% | Nc1c(C(=O)NCc2ccc(C(=O)NCCCC3CCCCC3)cc2)cnn1-c1ccccc1 |
| enzyme activity | inhibitor | – | 0.1 µM | inhibition | 6% | CC/C(=N\NC(=O)NCc1cccc(O)c1)c1ccc(O)c(C)c1O |
| cell-free assay | – | – | 0.5 µM | remaining signal | 78.8% | N#CCCc1ccc2c(c1)-c1[nH]c3ccc([N+](=O)[O-])cc3c1CC(=O)N2 |
| cell-free assay | – | competition with immobilised ligand | 1 µM | remaining binding | 93% | COc1ccc2cc(OCC3(C(=O)O)CN(C(=O)c4ccc(F)cc4)C3)ccc2c1 |
